The values below come from ChEMBL document CHEMBL1687805, “Colistin resistance in Acinetobacter baumannii is mediated by complete loss of lipopolysaccharide production” (2010).

Common to all, as to format: functional
Assay [1] deals with Acinetobacter baumannii. As to the kind of experiment: Antibacterial activity against colistin-resistant Acinetobacter baumannii ATCC 19606R harboring empty plasmid pWH1266 by broth microdilution method. In short, it runs like this: (§1)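 Broth microdilution MIC in cation-adjusted Mueller-Hinton broth following the CLSI protocol, read in μg/ml. Strains were kept on Mueller-Hinton agar and cultured at 37°C. 19606R was selected directly on 10 μg/ml colistin and maintained with it. The pWH1266 or pAL840 transformants of 19606R were introduced by electroporation and selected on 100 μg/ml ampicillin.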
For orientation: In broth dilution the organism is exposed to a series of concentrations in liquid medium.

Assay [2] deals with Acinetobacter baumannii. As to the kind of experiment: Antibacterial activity against colistin-resistant Acinetobacter baumannii ATCC 19606R harboring pAL840 plasmid encoding intact lpxA gene by broth microdilution method. An outline of the steps: as §1
Assay [3] concerns Acinetobacter baumannii. Put plainly: Antibacterial activity against colistin-resistant Acinetobacter baumannii ATCC 19606R exhibiting complete loss of lipopolysaccharide production by broth microdilution method. In short, it runs like this: as §1
Assay [4] concerns Acinetobacter baumannii. Put plainly: Antibacterial activity against Acinetobacter baumannii ATCC 19606 by broth microdilution method. In short, it runs like this: as §1

Converted amounts (≈) assume the structure as drawn. Some results are limits rather than exact numbers.

One may read the MIC as the least concentration at which growth counts as inhibited. A higher MIC goes with a need for much substance. Regarding `CO/N=C(\C(=O)N[C@@H]1C(=O)N2C(C(=O)[O-])=C(C[N+]3(C)CCCC3)CS[C@H]12)c1csc(N)n1`, the MIC in assay [1] was found to be 0.125 µg/mL (≈ 0.26 µM); in assay [2], 16 µg/mL (≈ 33.3 µM); in assay [3], 0.125 µg/mL (≈ 0.26 µM); in assay [4], 16 µg/mL (≈ 33.3 µM).

In the case of `CC[C@H]1OC(=O)[C@H](C)[C@@H](O[C@H]2C[C@@](C)(OC)[C@@H](O)[C@H](C)O2)[C@H](C)[C@@H](O[C@@H]2O[C@H](C)C[C@H](N(C)C)[C@H]2O)[C@](C)(O)C[C@@H](C)CN(C)[C@H](C)[C@@H](O)[C@]1(C)O` [AZITHROMYCIN], the MIC worked out at 2 µg/mL (≈ 2.67 µM) in assay [1], 64 µg/mL (≈ 85.4 µM) in assay [2], 2 µg/mL (≈ 2.67 µM) in assay [3] and 64 µg/mL (≈ 85.4 µM) in assay [4].

POLYMYXIN B: the minimal inhibitory concentration (MIC) in assay [1] is greater than 128 µg/mL; in assay [2] it was 0.5 µg/mL; in assay [3] it was greater than 128 µg/mL; in assay [4], 0.5 µg/mL.
